Laboratory results: ChEMBL document CHEMBL1130025, “Dihydro(alkylthio)(naphthylmethyl)oxopyrimidines: novel non-nucleoside reverse transcriptase inhibitors of the S-DABO series” (J Med Chem, 1997)

Columns and labels:
[1] = test system: Human immunodeficiency virus type 1; assay: Selectivity index is the ratio of CC50 to EC50; conditions: Human immunodeficiency virus 1
MT4 [2] = assay: Dose required to reduce the viability of mock-infected cells by 50%; type: functional; conditions: Homo sapiens
Summary of the method: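 Mock-infected MT-4 cells (1×10^4 per well) were exposed to compound dilutions in parallel with the antiviral assay. After 4 days at 37 °C, viability was measured by MTT. CC50 is the dose reducing viable cell number by 50%.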

MT4 [3] = assay: Dose required to achieve 50% protection of MT-4 cells from the HIV-1 induced cytopathogenicity in HIV-1 infected MT-4 cells; conditions: Homo sapiens
[4] = molecular target: Human immunodeficiency virus type 1 reverse transcriptase (Human immunodeficiency virus 1, UniProt Q72547); assay: Compound concentration required to inhibit the HIV-1 recombinant Reverse transcriptase (rRT) activity by 50%.
H9 = assay: Ability to inhibit HIV-1 multiplication in chronically infected H9/IIIB cells; type: functional, cell-based; conditions: Homo sapiens
Summary of the method: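 Value taken as compound dose lowering infectious HIV-1 titer by 1 log in chronically infected H9/IIIB cells. Titer was read in C8166 cells by limiting dilution (1:2, 4 replica wells per dilution), with light-microscope scoring of cytopathicity after 4 days, expressed as CCID50/mL. Data are means of three separate experiments.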

C8166 = assay: Ability to inhibit HIV-2 multiplication in acutely infected C8166 cells; type: functional, cell-based; conditions: Homo sapiens
Summary of the method: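 C8166 cells (1×10^4 per well) in RPMI 1640 with 10% FCS were infected with 1000 CCID50 of HIV-2 ROD, alongside serial compound dilutions from DMSO stock. After 5 days at 37 °C, viable cells were counted by MTT. EC50 is the dose giving 50% protection from virus-induced cytopathicity. Data are means of three experiments.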

MT4 [5] = assay: Inhibitory activity against resistant HIV-1 strain MC639r was determined.; type: functional, cell-based; conditions: Homo sapiens
MT4 [6] = assay: Inhibitory activity against resistant HIV-1 strain NevR was determined.; type: functional, cell-based; conditions: Homo sapiens

Compound	Ratio [1]	CC50 (MT4 [2])	EC50 (MT4 [3])	further results
Oc1cc(Cc2ccc3ccccc3c2)nc(SC2CCCC2)n1	> 8.1	> 300 µM	3.7 µM	
CCC(C)Sc1nc(O)c(C)c(-c2ccccc2)n1 (centres undefined)		126 µM	> 126 µM	
Cc1c(O)nc(SC2CCCCC2)nc1CCc1ccccc1	> 11	> 300 µM	27 µM	
CCC(C)Sc1nc(O)cc(CCc2ccccc2)n1 (centres undefined)	1.4	180 µM	125 µM	
CCCCCCCCCCCSc1nc(O)cc(Cc2cccc3ccccc23)n1		> 300 µM	> 300 µM	
Cc1c(O)nc(SC2CCCCC2)nc1Cc1ccc2ccccc2c1	> 2.4	> 300 µM	125 µM	
Oc1cc(Cc2cccc3ccccc23)nc(SCc2ccccc2)n1	> 24	> 300 µM	12.6 µM	
CCC(C)Sc1nc(COc2ccccc2)c(C)c(=O)[nH]1 (centres undefined)				IC50 [4]: > 100 µM
Oc1cc(COc2ccccc2)nc(S)n1		> 300 µM	> 300 µM	
CCC(CC)Sc1nc(O)cc(Cc2cccc3ccccc23)n1	50	200 µM	4 µM	
Oc1cc(Cc2cccc3ccccc23)nc(S)n1		> 300 µM	> 300 µM	
Cc1c(O)nc(SC2CCCC2)nc1CCc1ccccc1	> 16	> 300 µM	19 µM	
Cc1cccc(Cc2nc(SC3CCCCC3)nc(S)c2C)c1	12	176 µM	14.6 µM	
Oc1cc(Cc2cccc3ccccc23)nc(SC2CCCCCC2)n1	> 100	> 300 µM	3 µM	
CCC(C)Sc1nc(O)c(C)c(CSc2ccccc2)n1 (centres undefined)	3.3	75 µM	23 µM	
Oc1cc(COc2ccccc2)nc(SC2CCCCC2)n1		> 300 µM	> 300 µM	
Cc1c(O)nc(SC2CCCC2)nc1CSc1ccccc1	> 2	> 300 µM	150 µM	
Cc1nc(SC2CCCC2)nc(O)c1Cc1ccccc1		> 300 µM	> 300 µM	
Oc1cc(COc2ccccc2)nc(SC2CCCC2)n1	> 2	> 300 µM	148 µM	
CC(C)Sc1nc(O)cc(Cc2cccc3ccccc23)n1	> 300	> 300 µM	1 µM	
CCC(C)Sc1nc(C)c(Cc2ccccc2)c(O)n1 (centres undefined)		> 300 µM	> 300 µM	
CCCC(C)Sc1nc(O)cc(Cc2cccc3ccccc23)n1 (centres undefined)	34	158 µM	4.6 µM	

Compound	Ratio [1]	CC50 (MT4 [2])	EC50 (MT4 [3])	further results
Cc1c(Cc2cccc3ccccc23)nc(SC2CCCC2)[nH]c1=O				IC50 [4]: 45 µM
Cc1c(O)nc(SC2CCCCC2)nc1CSc1ccccc1	> 2	> 300 µM	150 µM	
CCC(C)Sc1nc(O)c(C)c(Cc2cccc(C)c2)n1 (centres undefined)	100	100 µM		
Cc1cccc(Cc2nc(SC3CCCCC3)n(C)c(=O)c2C)c1		44 µM	> 44 µM	
Cc1nc(SC2CCCCC2)nc(O)c1Cc1ccccc1		> 300 µM	> 300 µM	
CCC(C)Sc1nc(O)cc(-c2ccccc2)n1 (centres undefined)		> 300 µM	> 300 µM	
Oc1cc(CCc2ccccc2)nc(SC2CCCCC2)n1	1.9	133 µM	68 µM	
Cc1c(O)nc(SC2CCCC2)nc1COc1ccccc1	> 13	> 300 µM	24 µM	
Oc1cc(-c2ccccc2)nc(SC2CCCCC2)n1		> 300 µM	> 300 µM	
Oc1cc(-c2ccccc2)nc(SC2CCCC2)n1		> 300 µM	> 300 µM	
CCC(C)Sc1nc(Cc2ccc3ccccc3c2)c(C)c(=O)[nH]1 (centres undefined)				IC50 [4]: 29.7 µM
Cc1c(O)nc(SC2CCCC2)nc1Cc1ccc2ccccc2c1	> 20	> 300 µM	15 µM	
Cc1ccnc2c1NC(=O)c1cccnc1N2C1CC1 [NEVIRAPINE]		> 300 µM	0.25 µM	EC50 (H9): > 100 µM; EC50 (C8166): > 100 µM; EC50 (MT4 [5]): 310 nM; EC50 (MT4 [6]): > 100 µM
CCCc1cc(O)nc(SC(C)CC)n1 (centres undefined)		246 µM	> 246 µM	
COc1nc(SC2CCCCC2)nc(Cc2cccc(C)c2)c1C		> 300 µM	> 300 µM	
Cc1c(O)nc(S)nc1Cc1cccc2ccccc12		145 µM	> 145 µM	
Cc1c(O)nc(SC2CCCCC2)nc1COc1ccccc1	> 14	> 300 µM	22 µM	
Cc1c(O)nc(S)nc1COc1ccccc1		> 300 µM	> 300 µM	
Cc1c(O)nc(S)nc1Cc1ccc2ccccc2c1		91 µM	> 91 µM	
CCC(C)Sc1nc(O)cc(COc2ccccc2)n1 (centres undefined)	> 6	> 300 µM	52 µM	
Cc1cccc(Cc2nc(SC3CCCCC3)ncc2C)c1		128 µM	> 128 µM	
Cc1c(O)nc(S)nc1CSc1ccccc1		> 300 µM	> 300 µM	

Compound	Ratio [1]	CC50 (MT4 [2])	EC50 (MT4 [3])	further results
CCC(C)Sc1nc(O)c(C)c(CCc2ccccc2)n1 (centres undefined)	6	105 µM	18 µM	
Cc1cccc(Cc2nc(SC3CCCCC3)nc(Cl)c2C)c1		133 µM	> 133 µM	
Oc1cc(CSc2ccccc2)nc(SC2CCCCC2)n1	> 9.4	> 300 µM	32 µM	
Cc1c(O)nc(SC2CCCCC2)nc1-c1ccccc1		> 300 µM	> 300 µM	
Cc1c(O)nc(SC2CCCC2)nc1-c1ccccc1		175 µM	> 175 µM	
Cc1c(O)nc(S)nc1CCc1ccccc1		> 300 µM	> 300 µM	
Oc1cc(CSc2ccccc2)nc(S)n1		> 300 µM	> 300 µM	
Cc1cccc(Cc2nc(SC3CCCC3)nc(O)c2C)c1	> 500	> 300 µM		
Oc1cc(Cc2cccc3ccccc23)nc(SC2CCCCC2)n1	> 96	> 300 µM	3.1 µM	
O=c1cc(Cc2cccc3ccccc23)nc(SC2CCCC2)[nH]1				IC50 [4]: 48.7 µM
Oc1cc(Cc2ccc3ccccc3c2)nc(S)n1		> 300 µM	> 300 µM	
Cc1c(O)nc(SC2CCCCC2)nc1Cc1cccc2ccccc12	> 4.7	> 300 µM	63 µM	
Oc1cc(CCc2ccccc2)nc(SC2CCCC2)n1	1.4	112 µM	81.5 µM	
CCC(C)Sc1nc(O)cc(CSc2ccccc2)n1 (centres undefined)	5.4	288 µM	53 µM	
Cc1cccc(Cc2nc(SC3CCCCC3)nc(N)c2C)c1		> 200 µM	> 200 µM	
CCC(C)Sc1nc(Cc2cccc3ccccc23)c(C)c(=O)[nH]1 (centres undefined)				IC50 [4]: 22.5 µM
CCCc1cc(O)nc(SC2CCCCC2)n1		210 µM	> 210 µM	
Oc1cc(CSc2ccccc2)nc(SC2CCCC2)n1	4.5	300 µM	66 µM	
Cc1cccc(Cc2nc(SC3CCCCC3)nc(N/N=C(/N)S)c2C)c1		24 µM	> 24 µM	
CCC(C)Sc1nc(SC2CCCCC2)nc(Cc2cccc(C)c2)c1C (centres undefined)		> 300 µM	> 300 µM	
